# UPR XBP1 act: activators of adaptive XBP1 UPR arm, primary screen, cell-based, CHO-XBP1 luciferase reporter, luminescence, uHTS | IRE1-XBP1 UPR activation; percent of tunicamycin response, DMSO as zero | activation, % at 20 µM | 330,000 tested, 0.33% active | AID 463104, 2010;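 active = versus positive control, 20 µM dose yields 30% or more activation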;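 note: 100% = tunicamycin at 10 µg/mL and 0% = DMSO only wells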
#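 Material: IRE1-XBP1 luciferase reporter CHO line / Quantity: one thousand reporter cells per well / Buffer or medium: F12 with 10% serum / Compound: 20 µM single concentration, DMSO 1% / Times: 6 h treatment, 37 °C / Detection: Steady-Glo luciferase glow luminescence, 10 min after reagent addition / Benchmarks: tunicamycin high, DMSO low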
# tim23-1 inh: growth inhibitors of tim23-1 mutant yeast, primary screen, luminescence, uHTS. S. cerevisiae tim23-1 growth, BacTiter-Glo luminescence, 24 h. 330,000 tested, 1.3% active. inhibition, % at 20 µM;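 active = growth inhibition of the mutant yeast at or above 50%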;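 note: temperature-sensitive mutant grown at 25 °C; plate controls were DMSO-treated mutant yeast for no effect and medium wells lacking yeast for full effect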
# TIM10 inh: growth inhibitors of isogenic TIM10 control yeast, primary screen, counter-screen for tim10-1 yeast inhibitor project, luminescence, uHTS; 330,000 tested, 1.4% active; S. cerevisiae TIM10 strain growth, BacTiter-Glo luminescence, 24 h; inhibition, % at 10 µM; AID 463195, 2010;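 active = inhibition of 40% or more at the single tested concentration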;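 note: wild-type TIM10 isogenic control strain grown at permissive 25 °C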
# UPR CHOP act: activators of apoptotic CHOP UPR arm, primary screen, cell-based, CHO-CHOP luciferase reporter, luminescence, uHTS | UPR activation; percent of tunicamycin response over DMSO baseline | 330,000 tested, 0.34% active | activation, % at 10 µM | AID 449763, 2010;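 active = at 10 µM dose, activation of 40% or more, normalized to positive control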;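 note: 100% = tunicamycin at 10 µg/mL and 0% = DMSO alone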
#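 System: CHO-CHOP luciferase reporter cell line | Buffer or medium: F12 medium containing 10% fetal bovine serum | Doses: One dose, 10 µM in 0.5% DMSO | Times: 6 h compound exposure at 37 °C after overnight seeding | Signal: Luciferase luminescence | Read-out: % activation vs tunicamycin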
# tim10-1 inh: growth inhibitors of tim10-1 mutant yeast, primary screen, luminescence, uHTS. inhibition, % at 20 µM. 330,000 tested, 2.2% active. S. cerevisiae tim10-1 ts strain growth, BacTiter-Glo, 24 h;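 active = inhibition of at least 40%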;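 note: mutant grown at 25 °C; 0% = DMSO wells with yeast and 100% = wells holding no yeast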
# CHOP UPR conf: activators of apoptotic CHOP UPR arm, confirmation, cell-based, CHO-CHOP luciferase reporter, single concentration. shares compounds with UPR CHOP act. CHO-CHOP cells, CHOP-luciferase reporter luminescence; percent of tunicamycin response, DMSO as zero. activation, % at 10 µM. 1,000 tested, 64% active. AID 463112, 2010; in the data active = activation above about 33%;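 note: 0% = DMSO wells and 100% = tunicamycin 10 µg/mL wells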
# Starred values were filed as active, the others as inactive; / = not tested or not shown. Only some compounds are listed: those with a hit (about 3.9% of all), similar ones and a draw of the others.
SMILES,UPR XBP1 act,tim23-1 inh,TIM10 inh,UPR CHOP act,tim10-1 inh,CHOP UPR conf
Clc1ccc(/C=C/c2nc3ccccc3[nH]2)cc1,-4,46,37,-3,7,/
CCCCNC1C(CC)C(CCC)C(C#N)(C#N)C1(C#N)C#N (configuration not stated),-8,23,25,74*,22,34*
CCCCc1ccc(NC(=S)Nc2cccnc2)cc1,-1,23,15,7,36,/
CC(/C=N/NC(=O)c1n[nH]c2c1CCC2)=C\c1ccccc1,18,1,-3,4,-3,/
CCOc1ccc(N2C(=O)CC(Sc3ncccn3)C2=O)cc1 (configuration not stated),-1,8,7,0,17,/
COc1c(Cl)cc(Cl)cc1/C=C/C(=O)c1ccc(NC(=O)c2cccs2)cc1,12,36,16,55*,27,247*
CC(C)c1nnc(NC(=O)c2nc(S(=O)(=O)Cc3ccccc3F)ncc2Cl)s1,-9,16,16,56*,9,18
CCOc1cc(/C=N/NC(=O)CN2CCCCC2)ccc1OCc1ccccc1,-1,2,14,1,21,/
CN(C)CCNc1ncnc2c1sc1nc(-c3ccccc3)c3c(c12)CCCC3,6,4,7,6,10,/
Cc1cc(N2CCN(c3ccccc3)CC2)nc(-n2nc(C)cc2C)n1,13,36,33,52*,35,4
CCS(=O)(=O)c1cc([N+](=O)[O-])c(Sc2ccccc2NC(C)=O)s1,1,7,7,59*,11,15
Oc1ccc(/C=N/N2CCCCC2)cc1O,5,0,-4,179*,4,38*
CC(C)(CO)NC(=O)C(Cc1ccccc1)N1C(=O)c2ccccc2C1=O (configuration not stated),-2,4,-5,-1,7,/
O=C(CCN1CCCC1)c1cccs1,-7,21,-4,0,4,/
COC(=O)C1=C(C(=O)OC)SC2(S1)C(C(=O)OC)=C(C(=O)OC)SC1=C2c2cccc(C)c2NC1(C)C,3,26,4,40*,32,19
COc1cc(OC)cc(C(=O)NC2=NCCS2)c1,0,7,11,2,9,/
CCN1/C(=C\C(C)=O)Sc2ccc(OC)cc21,-5,13,13,1,10,/
CCCCCOc1ccc(N2C(=O)CC(N(O)c3ccccc3)C2=O)cc1 (configuration not stated),-1,-3,-21,112*,3,143*
CC(C)CCNC(=O)c1ccc2c(SCC(=O)O)c3c(nc2c1)CCCC3,-1,4,6,44*,1,-1
Cn1cc(C(=O)N/N=C/C2=C(N3CCOCC3)C(=C\c3ccccc3)/CC2)ccc1=O,1,3,4,7,19,/
Cc1ccc(N=C2C(=S)N(c3ccc(C)cc3)C(=N)N2/N=C/c2ccc(Cl)cc2)cc1,7,47,37,57*,34,17
COc1ccc(/C=N/NC(=O)C(=O)N2CCCC2)cc1,-3,-4,3,3,2,/
CC(=O)c1ccc(NC(=O)COC(=O)c2ccccc2N=Nc2ccc(N(C)C)cc2)cc1,9,21,15,44*,20,55*
CCOc1ccccc1N1CCN(S(=O)(=O)c2ccc3c4c(cccc24)C(=O)N3)CC1,-1,6,15,-1,20,/
CCOc1ccc(S(=O)(=O)NCCC(=O)NCC(c2ccco2)N2CCCCC2)cc1 (configuration not stated),-1,-4,-4,0,-13,/
SMILES,UPR XBP1 act,tim23-1 inh,TIM10 inh,UPR CHOP act,tim10-1 inh,CHOP UPR conf
COc1cc(C(=O)Sc2ccc(Cl)cc2)cc(OC)c1OC,21,4,-24,55*,-26,73*
COc1cccc(C(=O)Nc2ccccc2N2CCCC2)c1,0,22,8,-1,14,/
CCOC(=O)c1ccc(-n2cccc2/C=C2\NC(=O)NC2=O)cc1,-3,-4,4,-2,4,/
O=C(Nc1scc(-c2ccc(F)cc2)c1C(=O)O)c1ccco1,-3,20,2,3,-8,/
COc1cc(CC(=O)OCC(=O)N2CCCCC2C)cc(OC)c1OC (configuration not stated),0,8,0,2,1,/
CCOc1ccc(CCN2C(=O)c3ccc(C(=O)O)cc3C2=O)cc1OCC,-6,-7,5,1,-7,/
CCCN1C/C(=C/c2ccc3c(c2)OCO3)C(=O)/C(=C/c2ccc3c(c2)OCO3)C1,6,44,34,55*,36,115*
O=C(Nc1nc2ccc3ccccc3c2s1)c1ccc(N2CCCCC2)c([N+](=O)[O-])c1,15,-9,-10,6,7,/
CCOc1ccc(NC(=O)CN(C)C(=O)CC2OC(=O)c3ccccc32)cc1OCC (configuration not stated),-2,8,-6,3,4,/
CC(C)N=c1scc(-c2cccs2)n1/N=C/c1ccc(O)c(O)c1O,37*,42,39,212*,25,150*
O=C(O)C1CCCC[C@H]1C(=O)Nc1ncc([N+](=O)[O-])s1 (some centres not stated),2,21,13,-2,4,/
O=C(COc1ccccc1[N+](=O)[O-])OCC(=O)c1ccc(Br)s1,3,5,-10,1,-1,/
COC(=O)Oc1ccc(/C=C/C(=O)OC(C)C)cc1OC(=O)OC,14,35,33,131*,36,61*
Cc1ccc(-c2nn3c(C)nnc3s2)cc1NC(=O)c1ccc(-c2ccc(Cl)cc2Cl)o1,51*,-25,8,46*,11,35*
CCC[C@H]1NC(=O)[C@H](C)N(C)C(=O)C(C)(C)C(=O)C(C)NC(=O)[C@H](Cc2ccc(OC)cc2)N(C)C(=O)[C@H](C(C)C)N(C)C(=O)CNC(=O)[C@H](CC(C)C)N(C)C(=O)CNC(=O)[C@H]([C@@H](C)CC)OC(=O)[C@H]1C (some centres not stated),23,16,7,44*,19,/
COc1cccc(N=Cc2c(O)c3ccccc3oc2=O)c1,108*,0,6,101*,0,52*
CCN(CC)Cc1c(O)ccc2c1O/C(=C\C=C\c1ccccc1)C2=O,-1,12,8,69*,24,2
Oc1[nH]c2ccccc2c1N=NC(=S)N1CCOCC1,18,17,15,254*,21,229*
CCOc1ccc2c(c1)C(=NNC(=O)c1ccncc1)c1cc(OCC)ccc1-2,5,22,30,50*,27,43*
O=[n+]1c2c(n([O-])c3cc(F)c(N4CCCC4)cc31)CCC2,24,15,11,41*,21,-1
